Target: Melanocortin receptor 4 (Homo sapiens, UniProt P32245)
Test: Displacement of Eu-DTPA-NDP-a-MSH chelate from human melanocortin-4 receptor expressed in HEK293 cells after 1 hr by competitive DELFIA assay
Outline: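 HEK293 cells stably carrying hMC4R (pcDNA3.1) were grown in DMEM plus 10% FBS, seeded at 12,000 cells/well and cultured 3 days. Whole cells were competed with unlabeled ligand against 10 nM (final) Eu-DTPA-NDP-α-MSH in binding medium (DMEM, 1 mM 1,10-phenanthroline, bacitracin, leupeptin, 0.3% BSA) for 1 h at 37 °C, in quadruplicate. EC50 and Hill slope came from variable-slope sigmoidal fits.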

Melanocortin receptor 4, sequence (P32245 whole entry): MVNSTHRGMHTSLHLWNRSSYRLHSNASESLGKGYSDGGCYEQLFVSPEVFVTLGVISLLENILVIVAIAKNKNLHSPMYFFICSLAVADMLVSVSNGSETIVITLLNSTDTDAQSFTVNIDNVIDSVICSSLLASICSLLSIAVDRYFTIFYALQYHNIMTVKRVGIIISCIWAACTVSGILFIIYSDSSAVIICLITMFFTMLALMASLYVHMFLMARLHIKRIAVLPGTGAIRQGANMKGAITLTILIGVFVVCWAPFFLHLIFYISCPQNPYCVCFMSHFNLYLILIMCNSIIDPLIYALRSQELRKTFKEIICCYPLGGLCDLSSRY

Row | Compound | EC50 [nM]
1 | CCCC[C@H](NC(=O)COCC(=O)NCCCOCCOCCOCCCNC(=O)COCC(=O)NCCCOCCOCCOCCCNC(=O)[C@H](Cc1c[nH]c2ccccc12)NC(=O)[C@H](CCCNC(=N)N)NC(=O)[C@@H](Cc1ccccc1)NC(=O)[C@H](Cc1cnc[nH]1)NC(=O)[C@H](CCC(=O)O)NC(=O)[C@H](CC(C)C)NC(=O)[C@H](CO)NC(C)=O)C(=O)N[C@H]1CC(=O)NCCCC[C@@H](C(N)=O)NC(=O)[C@H](Cc2c[nH]c3ccccc23)NC(=O)[C@H](CCCNC(=N)N)NC(=O)[C@@H](Cc2ccc3ccccc3c2)NC(=O)[C@H](Cc2cnc[nH]2)NC1=O | 1.7
2 | CCCC[C@H](NC(=O)CNC(=O)[C@@H]1CCCN1C(=O)CNC(=O)[C@@H]1CCCN1C(=O)CNC(=O)[C@@H]1CCCN1C(=O)CNC(=O)[C@@H]1CCCN1C(=O)CNC(=O)[C@@H]1CCCN1C(=O)CNC(=O)[C@@H]1CCCN1C(=O)CNC(=O)[C@@H]1CCCN1C(=O)CNC(=O)[C@@H]1CCCN1C(=O)CNC(=O)[C@@H]1CCCN1C(=O)CNC(=O)[C@@H]1CCCN1C(=O)CNC(=O)[C@@H]1CCCN1C(=O)CNC(=O)[C@@H]1CCCN1C(=O)[C@H](Cc1c[nH]c2ccccc12)NC(=O)[C@H](CCCNC(=N)N)NC(=O)[C@@H](Cc1ccccc1)NC(=O)[C@H](Cc1cnc[nH]1)NC(=O)[C@H](CCC(=O)O)NC(=O)[C@H](CC(C)C)NC(=O)[C@H](CO)NC(C)=O)C(=O)N[C@H]1CC(=O)NCCCC[C@@H](C(N)=O)NC(=O)[C@H](Cc2c[nH]c3ccccc23)NC(=O)[C@H](CCCNC(=N)N)NC(=O)[C@@H](Cc2ccc3ccccc3c2)NC(=O)[C@H](Cc2cnc[nH]2)NC1=O | 1.6

— BindingDB's records for doi:10.1016/j.bmc.2014.09.055 (University of Arizona, 2014)
